# Laboratory results reported in ChEMBL document CHEMBL4340532, “Design, synthesis, and biological evaluation of novel 2'-deoxy-2'-fluoro-2'-C-methyl 8-azanebularine derivatives as potent anti-HBV agents” (Bioorg Med Chem Lett, 2019).
# What was measured:
# [1] = Cytotoxicity against human HepG2 cells supplemented with fresh medium containing compound every 3 days for 9 days measured post-last dose by MTT assay; type: cell-based
# How it was run: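 HepG2 cells were exposed to compound for 3 or 9 days and viability was read by MTT assay. CC50 is the concentration causing 50% cytotoxicity. Results are mean ± SD of three experiments.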
# [2] = system: Hepatitis B virus; test: Antiviral activity against Hepatitis B virus infected in human HepG2.2.15 cells assessed as inhibition of HBeAg secretion at 20 uM supplemented with fresh medium containing compound every 3 days for 6 days and measured on day 9 by ELISA relative to control; type: functional
# How it was run: (§1)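 HepG2.2.15 cells were exposed to compound for up to 9 days. The initial screen used 20 µM for 9 days, with lamivudine (20 µM) as positive control. Follow-up used 10, 20 or 40 µM sampled at days 3, 6 and 9. HBsAg and HBeAg were quantified in culture supernatant by ELISA and compared with a no-drug control. Results are mean ± SD of three experiments.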
# [3] = system: Hepatitis B virus; test: Antiviral activity against Hepatitis B virus infected in human HepG2.2.15 cells assessed as inhibition of HBsAg secretion at 20 uM supplemented with fresh medium containing compound every 3 days for 6 days and measured on day 9 by ELISA relative to control; type: functional; how it was run: as §1
Structure (SMILES),CC50 at 216 h [1] [µM],inhibition (INH) [2] [%],inhibition (INH) [3] [%]
CCCCNc1ncnc2c1nnn2[C@@H]1O[C@H](CO)[C@@H](O)[C@@]1(C)F,> 600,11.6,17
C[C@@]1(F)[C@H](O)[C@@H](CO)O[C@H]1n1nnc2c(NCc3ccccc3)ncnc21,> 600,11.9,8.5
C[C@@]1(F)[C@H](O)[C@@H](CO)O[C@H]1n1nnc2c(NC3CC3)ncnc21,> 600,16.7,11.4
C[C@@]1(F)[C@H](O)[C@@H](CO)O[C@H]1n1nnc2c(Nc3ccccc3)ncnc21,501,17.7,14.8
